For series [1], the target named is Alpha-synuclein (Homo sapiens) (UniProt P37840). As to the kind of experiment: Inhibition of recombinant alpha-Synuclein (unknown origin) aggregation assessed as reduction in oligomer formation at compound-protein ratio of 1:0.6 incubated for 10 mins in presence of 53W light exposure for 1 sec by PICUP assay. The method in brief: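 α-Syn (60 μM) in 10 mM phosphate buffer was cross-linked with Ru(bpy)3 (300 μM) and ammonium persulfate (6 mM), compound at 50, 100 or 200 μM. Light from a 53 W incandescent bulb for 1 s. Laemmli/2-mercaptoethanol added, then 95 °C for 10 min. Samples run on 16 % SDS-PAGE with Coomassie stain; oligomer bands at 35–40 kDa assessed. Controls lacked light or Ru(bpy)3.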

Series [2] shares this target. As to the kind of experiment: Inhibition of recombinant alpha-Synuclein (unknown origin) aggregation assessed as reduction in fluorescence intensity by measuring residual activity at 100 uM measured every 20 mins for 40 to 70 hrs by Thioflavin T based fluorescence analysis relative to control. The conditions noted are these: time 40-70 hrs. In outline: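 Recombinant α-syn (2 μM final) in 10 mM PBS pH 7.4 with 0.5 mM SDS and 300 mM NaCl. Compound at 100 μM final, ThT 20 μM, one borosilicate bead per well. Read at 37 °C every 20 min after 10 s shaking, ex 440/em 485 nm, for 40–70 h. Background was ThT plus 0.25 % DMSO without protein. Plateau fluorescence expressed as % of control, triplicates, mean ± SEM.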

Series [3] shares this target. Kind of series: Inhibition of alpha-syn (unknown origin) aggregation assessed as reduction in fluorescence by Thioflavin-T based fluorescence analysis relative to control. The conditions noted are these: concentration not given here. The method in brief: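 Recombinant α-syn monomer (2 μM final, diluted from a 280 μM stock in 20 mM Tris-HCl pH 7.4) in 10 mM PBS pH 7.4 with 0.5 mM SDS and 300 mM NaCl, one glass bead per well. Compound 100 μM final, ThT 20 μM, 0.25% DMSO. Ex/em 440/485 nm, read every 20 min at 37 °C with shaking, 40–70 h. Triplicates. Plateau fluorescence as % of control, background-corrected.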

The target in series [4] is T1, Microtubule-associated protein tau (Homo sapiens, UniProt P10636). Kind of series: Inhibition of unfolded tau 2N4R (unknown origin) aggregation expressed in Escherichia coli Rosetta BL21 cells assessed as reduction in protein fibril formation at 100 uM measured after 72 hrs by TEM analysis. The method in brief: (§1)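 Recombinant tau 2N4R (6 μM) incubated with compound at 100 μM, or 0.25 % DMSO, in 10 mM PBS pH 7.4 for 72 h at 37 °C. Placed on Formvar-carbon copper grids for 1 min, rinsed, and negatively stained with 1 % uranyl acetate. TEM at 40k magnification, 100 kV.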

In series [5] the target is Alpha-synuclein (Homo sapiens) (UniProt P37840). Kind of series: Inhibition of recombinant alpha-Synuclein (unknown origin) aggregation assessed as reduction in protein fibril formation at 100 uM measured after 68 hrs by TEM analysis. In outline: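 α-Syn (2 μM) samples taken from the ThT kinetic runs after about 68 h at 37 °C, compound at 100 μM, vehicle 0.25 % DMSO. Applied to Formvar-carbon copper grids for 1 min, washed, and stained with 1 % uranyl acetate for 1 min. Imaged by TEM at 40k magnification, 100 kV.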

Series [6] addresses T1, Microtubule-associated protein tau. Kind of series: Inhibition of tau 2N4R (unknown origin) aggregation expressed in Escherichia coli Rosetta BL21 cells assessed as reduction in oligomer formation at 50 to 200 uM incubated for 10 mins in presence of 53W light exposure for 60 sec by PICUP assay. The conditions noted are these: dose 50-200 µM. The method in brief: (§2)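 Tau 2N4R or 0N4R, expressed in-house from a pET30a construct in E. coli Rosetta BL21 and purified by heat step plus SP cation exchange, used at 10 μM in 10 mM phosphate buffer. Compound at 50, 100 and 200 μM. Ru(bpy)3 at 300 μM and APS at 6 mM, 60 s light exposure. Samples boiled at 95 °C for 10 min in reducing Laemmli buffer, then 16 % SDS-PAGE with Coomassie.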

A short description of series [7]: Cytotoxicity against human M17D cells expressing doxycyclin-inducible alpha-syn-S3K::YFP inclusion-prone fusion protein assessed as reduction in cell confluency at 20 to 40 uM treated with compound starting from 24 hrs post plating followed by doxycyclin addition at 48 hrs and measured 96 hrs post plating by Incucyte-based analysis. It is filed as toxicity. The following applies: 72 h, dose 20-40 µM. The method in brief:
(§3)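 Dox-inducible M17D-TR/αS-3K::YFP neuroblastoma cells seeded at 30,000 per well. Compound added 24 h after plating at 1.25–40 μM, with 0.1 % DMSO as vehicle. Dox at 1 μg/mL final was added at 48 h. At 96 h, Incucyte imaging gave confluence fold change vs vehicle. N = 2 independent experiments, 6–12 wells total. Mean ± SD, one-way ANOVA with Dunnett's test.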

Series [8] has as its target T1, Microtubule-associated protein tau. Kind of series: Inhibition of human tau 0N4R aggregation expressed in Escherichia coli Rosetta BL21 cells assessed as reduction in oligomer formation at 50 to 200 uM incubated for 10 mins in presence of 53W light exposure for 60 sec by PICUP assay. The following applies: dose 50-200 µM. In outline: as §2
The target is the same in series [9]. Kind of series: Inhibition of unfolded tau 2N4R (unknown origin) aggregation expressed in Escherichia coli Rosetta BL21 cells assessed as appearance of rounded structures at 100 uM measured after 72 hrs by TEM analysis. The method in brief: as §1
Series [10] shares this target. Kind of series: Inhibition of unfolded tau 2N4R (unknown origin) aggregation expressed in Escherichia coli Rosetta BL21 cells assessed as reduction in short and fine needle like fibrils at 100 uM measured after 72 hrs by TEM analysis. The method in brief: as §1
The nature of series [11]: Cytotoxicity against human M17D cells expressing doxycyclin-inducible alpha-syn-S3K::YFP inclusion-prone fusion protein assessed as reduction in cell confluency at <20 uM treated with compound starting from 24 hrs post plating followed by doxycyclin addition at 48 hrs and measured 96 hrs post plating by Incucyte-based analysis. It is filed as toxicity. The conditions noted are these: 72 h. In outline: as §3

Series [12] concerns the target Alpha-synuclein (Homo sapiens) (UniProt P37840). Kind of series: Inhibition of alpha-syn inclusion formation in human M17D cells expressing doxycyclin-inducible alpha-syn-S3K::YFP inclusion-prone fusion protein assessed as reduction in inclusions treated with compound starting from 24 hrs post plating followed by doxycyclin addition at 48 hrs and measured 96 hrs post plating by Incucyte-based analysis. It is filed as cell-based. The conditions noted are these: time 72.0 hrs. In outline: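 M17D-TR/αS-3K::YFP cells seeded at 30,000 per well and dosed 24 h post-plating at 1.25–40 μM (vehicle 0.1 % DMSO). Transgene induced at 48 h with dox at 1 μg/mL final. At 96 h, Incucyte analysis of punctate YFP inclusions, expressed as fold change vs DMSO. Two independent experiments, 6–12 wells total, mean ± SD, Dunnett's post-hoc test.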

Series [13] has as its target T1, Microtubule-associated protein tau. Kind of series: Inhibition of unfolded tau 2N4R (unknown origin) aggregation expressed in Escherichia coli Rosetta BL21 cells assessed as reduction in formation of large dense accumulation of tau fibrils at 100 uM measured after 72 hrs by TEM analysis. The method in brief: as §1
Series [14] concerns the target Alpha-synuclein (Homo sapiens) (UniProt P37840). As to the kind of experiment: Inhibition of recombinant alpha-Synuclein (unknown origin) aggregation assessed as reduction in fluorescence intensity measured every 20 mins for 40 to 70 hrs by Thioflavin T based fluorescence analysis. The following applies: dose 3.125-25 µM, time 40-70 hrs.
A short description of series [15]: Cytotoxicity against human M17D cells expressing doxycyclin-inducible alpha-syn-S3K::YFP inclusion-prone fusion protein assessed as reduction in cell confluency at 5 to 40 uM treated with compound starting from 24 hrs post plating followed by doxycyclin addition at 48 hrs and measured 96 hrs post plating by Incucyte-based analysis. It is filed as toxicity. The conditions noted are these: 72 h, dose 5-40 µM. In outline: as §3

For series [16], the target named is T1, Microtubule-associated protein tau. As to the kind of experiment: Inhibition of arachidonic acid-induced full-length four-repeat tau 2N4R (unknown origin) aggregation measured upto 19 hrs by TEM analysis.

Active and inactive are the calls of the source. The calls are words filed in the database; no cut-off is given here.

T1 sequence (P10636 whole entry): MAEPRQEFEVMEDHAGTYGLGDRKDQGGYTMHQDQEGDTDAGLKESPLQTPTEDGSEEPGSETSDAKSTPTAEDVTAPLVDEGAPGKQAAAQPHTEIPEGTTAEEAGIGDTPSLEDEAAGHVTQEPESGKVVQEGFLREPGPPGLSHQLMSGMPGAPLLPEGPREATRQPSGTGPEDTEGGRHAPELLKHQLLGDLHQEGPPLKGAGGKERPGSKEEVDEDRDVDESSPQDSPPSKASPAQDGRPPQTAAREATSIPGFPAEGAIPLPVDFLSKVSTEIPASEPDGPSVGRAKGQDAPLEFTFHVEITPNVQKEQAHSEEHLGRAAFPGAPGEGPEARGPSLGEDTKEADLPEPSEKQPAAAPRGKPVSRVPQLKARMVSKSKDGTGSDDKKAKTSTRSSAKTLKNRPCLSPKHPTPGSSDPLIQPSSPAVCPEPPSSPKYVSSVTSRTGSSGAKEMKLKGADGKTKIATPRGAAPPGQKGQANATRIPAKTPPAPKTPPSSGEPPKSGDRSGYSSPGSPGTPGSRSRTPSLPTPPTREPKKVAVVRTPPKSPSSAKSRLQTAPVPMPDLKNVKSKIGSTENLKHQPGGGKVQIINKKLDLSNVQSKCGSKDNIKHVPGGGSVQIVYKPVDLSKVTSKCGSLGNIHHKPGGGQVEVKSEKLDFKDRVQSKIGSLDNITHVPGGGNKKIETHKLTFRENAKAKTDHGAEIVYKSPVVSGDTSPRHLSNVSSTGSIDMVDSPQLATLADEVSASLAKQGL

As a reminder, the inhibition is the share of the control response that was lost under treatment. In the case of `COc1cccc2sc(NS(=O)(=O)c3ccc([N+](=O)[O-])cc3)nc12`, the inhibition entry in [1] was “inactive”. In addition, the Activity in series [2] was 9.5%.
With `O=C(O[C@@H]1Cc2c(O)cc(O)cc2O[C@@H]1c1cc(O)c(O)c(O)c1)c1cc(O)c(O)c(O)c1`, the inhibition in series [3] worked out at 90%.
For the molecule `O=[N+]([O-])c1ccc(S(=O)(=O)Nc2ccc3[nH]ccc3c2)cc1`, in series [2], the Activity was determined as 97.6%.
Turning to `COc1cccc2sc(NS(=O)(=O)c3ccccc3I)nc12`, in [1], the inhibition entry was “inactive”. Moreover, the Activity in [2] is 5.8%.
Take `O=C(Nc1ccc([N+](=O)[O-])cc1)Nc1ccc2[nH]ccc2c1`: the inhibition result in series [4], in series [5], in series [9], in series [10], in [12] and in series [13] was “Active” in each case. In addition, the inhibition result in [6] and in series [8] was “inactive” each time. Moreover, the values for the Activity result in [7], in series [11] and in series [2] were “Toxic”, “Non-Toxic” and 2.9%, respectively.
In the case of `COc1cccc2sc(NS(=O)(=O)c3ccc(I)cc3)nc12`, the Activity in series [2] turned out to be 42.8%.
Still for that read-out and setting: to `COc1cccc2sc(NC(=O)Nc3cccs3)nc12` belongs 41.6%.
Take `COc1cccc2sc(NC(=O)Nc3ccc(C(F)(F)F)cc3)nc12`: in series [2], the Activity amounted to 94.8%.
The same measure, in the same setting: for `COc1cccc2sc(NC(=O)c3cccs3)nc12` the value was 86.6%.
As to `COc1cccc2sc(NC(=O)c3ccc(Br)cc3)nc12`, the Activity in [2] is more than 200%.
On the same count and under the same terms, to `COc1cccc2sc(NC(=O)Nc3cccc(C(F)(F)F)c3)nc12` belongs more than 200%.
The same measure, in the same setting: for `COc1cccc2sc(NS(=O)(=O)c3cc(Cl)cc(Cl)c3)nc12` the value was 39.3%.
Turning to `O=C(Nc1ccc([N+](=O)[O-])cc1)Nc1cccc2[nH]ccc12`, the inhibition result in [4], in series [5], in [1], in series [9], in series [10] and in series [12] was “Active” in each case. In [13], the inhibition result is “Active”. Moreover, the inhibition entry in series [14] is “Dose-Dependent Effect”. The inhibition entry in series [6] and in series [8] was “inactive” each time. The Activity result in series [7] is “Toxic”; in series [11], “Non-Toxic”; in [2] it was 4%.
Take `COc1cccc2sc(NC(=O)c3ccc([N+](=O)[O-])cc3)nc12`: the Activity in series [2] came to 45.4%.
Same read-out and setting: to `COc1cccc2sc(NS(=O)(=O)c3ccccc3)nc12` belongs 74.6%; to `O=S(=O)(Nc1ccc2[nH]ccc2c1)c1ccccc1I`, 59.7%; to `O=C(Nc1ccccc1I)Nc1cccc2[nH]ccc12`, 38.3%.
On the same count and under the same terms, for `COc1ccccc1NC(=O)Nc1nc2c(OC)cccc2s1` the value was 199%; for `COc1cccc2sc(NC(=O)Nc3ccc(C#N)cc3)nc12`, more than 200%.
Consider `COc1cccc2sc(NC(=O)Nc3cccc([N+](=O)[O-])c3)nc12`, for which the Activity in [2] turned out to be 78.1%.
Same read-out and setting: to `COc1cccc2sc(NS(=O)(=O)c3cccs3)nc12` belongs 41.6%.
Still for that read-out and setting: for `COc1cccc2sc(NC(=O)c3ccc(F)cc3)nc12` the value was 103%; for `COc1cccc2sc(NC(=O)Nc3ccccc3I)nc12`, 125%.
`O=C(Nc1ccc([N+](=O)[O-])cc1)Nc1ccc2cc[nH]c2c1`: the Activity entry is “Toxic” in [15] and 3.6% in series [2]. Moreover, the inhibition entry in [4], in [5], in series [9], in series [10] and in series [13] was “Active” throughout. Further, the inhibition result in series [6] and in series [8] was “inactive” throughout. In addition, the inhibition entry in series [12] was “Dose-Dependent Effect”.
In the case of `COc1cccc2sc(NC(=O)c3ccccc3Cl)nc12`, the Activity in [2] was 262%.
On the same count and under the same terms, to `COc1cccc2sc(NC(=O)c3ccccc3C)nc12` belongs 137%; to `COc1cccc2sc(NC(=O)Nc3ccccc3)nc12`, 130%.
The IC50 is the point on the concentration scale where inhibition reaches its midpoint. A low value points to higher potency. In series [16], `CCC(/C=C1\Sc2ccc(OC)cc2N1CCO)=C\c1sc2ccc(OC)cc2[n+]1CCO` showed an IC50 of 300 nM.

The values above are taken from ChEMBL document CHEMBL5523695, “Discovery of small molecule benzothiazole and indole derivatives tackling tau 2N4R and α-synuclein fibrils” (Bioorg Med Chem, 2024).
